Assays:
[1] = Intrinsic clearance in human liver microsomes; assay type: ADME, Microsome; settings: read-out: CLH
[2] = Aqueous solubility of the compound at pH 1; assay type: physicochemical
[3] = Aqueous solubility of the compound at pH 6.5; assay type: physicochemical
[4] = Aqueous solubility of the compound at pH 7.4; assay type: physicochemical
[5] = Stability in human microsomes assessed as parent compound remaining after 90 mins in presence of phase 1 and 2 metabolic cofactors; assay type: ADME, Microsome; settings: read-out: Stability
[6] = Stability in rat microsomes assessed as parent compound remaining after 90 mins in presence of phase 1 and 2 metabolic cofactors; assay type: ADME, Microsome; settings: read-out: Stability
[7] = Permeability across apical to basolateral side in human Caco2 cells; assay type: ADME, cell-based; settings: Caco-2, read-out: permeability
[8] = Permeability across basolateral to apical side in human Caco2 cells; assay type: ADME, cell-based; settings: Caco-2, read-out: permeability
[9] = Clearance in Sprague-Dawley rat at 10 mg/kg, iv administered as single dose; assay type: ADME, organism-based; settings: in vivo
Procedure, shortened: (§1)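 Sprague-Dawley rats were given single doses, intravenous at 10–50 mg/kg or oral at 10, 25 and 50 mg/kg. Plasma PK parameters were CL, AUC0-inf, t1/2, Cmax and %F.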

[10] = Clearance in Sprague-Dawley rat at 25 mg/kg, iv administered as single dose; assay type: ADME, organism-based; settings: in vivo; procedure, shortened: as §1
[11] = Clearance in Sprague-Dawley rat at 50 mg/kg, iv administered as single dose; assay type: ADME, organism-based; settings: in vivo; procedure, shortened: as §1
[12] = AUC (0 to infinity) in Sprague-Dawley rat at 10 mg/kg, iv administered as single dose; assay type: ADME, organism-based; design: dose 10 mg/kg, time infinity, route intravenous; settings: in vivo; procedure, shortened: as §1
[13] = AUC (0 to infinity) in Sprague-Dawley rat at 25 mg/kg, iv administered as single dose; assay type: ADME, organism-based; design: dose 25 mg/kg, route intravenous, time infinity; settings: in vivo; procedure, shortened: as §1
[14] = AUC (0 to infinity) in Sprague-Dawley rat at 50 mg/kg, iv administered as single dose; assay type: ADME, organism-based; design: dose 50 mg/kg, time infinity, route intravenous; settings: in vivo; procedure, shortened: as §1
[15] = AUC (0 to infinity) in Sprague-Dawley rat at 10 mg/kg, po administered as single dose; assay type: ADME, organism-based; design: dose 10 mg/kg, route oral, time infinity; settings: in vivo; procedure, shortened: as §1
[16] = AUC (0 to infinity) in Sprague-Dawley rat at 25 mg/kg, po administered as single dose; assay type: ADME, organism-based; design: dose 25 mg/kg, time infinity, route oral; settings: in vivo; procedure, shortened: as §1
[17] = AUC (0 to infinity) in Sprague-Dawley rat at 50 mg/kg, po administered as single dose; assay type: ADME, organism-based; design: dose 50 mg/kg, route oral, time infinity; settings: in vivo; procedure, shortened: as §1
[18] = Half life in Sprague-Dawley rat at 10 mg/kg, iv administered as single dose; assay type: ADME, organism-based; settings: in vivo; procedure, shortened: as §1
[19] = Half life in Sprague-Dawley rat at 25 mg/kg, iv administered as single dose; assay type: ADME, organism-based; settings: in vivo
Procedure, shortened: (§2)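 Sprague-Dawley rats each received one dose of drug, either iv across 10-50 mg/kg or orally at 10, 25 and 50 mg/kg. Plasma pharmacokinetics covered CL, AUC0-inf, t1/2, Cmax and Tmax. Oral bioavailability (%F) was obtained from the oral and iv exposures.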

[20] = Half life in Sprague-Dawley rat at 50 mg/kg, iv administered as single dose; assay type: ADME, organism-based; settings: in vivo; procedure, shortened: as §2
[21] = Half life in Sprague-Dawley rat at 10 mg/kg, po administered as single dose; assay type: ADME, organism-based; settings: in vivo; procedure, shortened: as §2
[22] = Half life in Sprague-Dawley rat at 25 mg/kg, po administered as single dose; assay type: ADME, organism-based; settings: in vivo; procedure, shortened: as §2
[23] = Half life in Sprague-Dawley rat at 50 mg/kg, po administered as single dose; assay type: ADME, organism-based; settings: in vivo; procedure, shortened: as §2
[24] = Cmax in Sprague-Dawley rat at 10 mg/kg, po administered as single dose; assay type: ADME, organism-based; design: dose 10 mg/kg, route oral; settings: in vivo; procedure, shortened: as §1
[25] = Cmax in Sprague-Dawley rat at 25 mg/kg, po administered as single dose; assay type: ADME, organism-based; design: dose 25 mg/kg, route oral; settings: in vivo; procedure, shortened: as §1
[26] = Cmax in Sprague-Dawley rat at 50 mg/kg, po administered as single dose; assay type: ADME, organism-based; design: dose 50 mg/kg, route oral; settings: in vivo; procedure, shortened: as §1
[27] = Oral bioavailability in Sprague-Dawley rat at 25 mg/kg administered as single dose; assay type: ADME, organism-based; settings: in vivo; procedure, shortened: as §2
[28] = Oral bioavailability in Sprague-Dawley rat at 50 mg/kg administered as single dose; assay type: ADME, organism-based; settings: in vivo; procedure, shortened: as §2
[29] = Clearance in C57Bl6 mouse at 10 mg/kg, iv administered as single dose; assay type: ADME, organism-based; settings: in vivo
Procedure, shortened: (§3)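 C57Bl/6 mice were given single intravenous or oral doses (oral at 10 and 100 mg/kg). Plasma PK parameters were CL, AUC0-inf, t1/2, Cmax and %F.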

[30] = Clearance in C57Bl6 mouse at 50 mg/kg, iv administered as single dose; assay type: ADME, organism-based; settings: in vivo; procedure, shortened: as §3
[31] = AUC (0 to infinity) in C57Bl6 mouse at 10 mg/kg, iv administered as single dose; assay type: ADME, organism-based; design: dose 10 mg/kg, time infinity, route intravenous; settings: in vivo; procedure, shortened: as §3
[32] = AUC (0 to infinity) in C57Bl6 mouse at 50 mg/kg, iv administered as single dose; assay type: ADME, organism-based; design: dose 50 mg/kg, route intravenous, time infinity; settings: in vivo; procedure, shortened: as §3
[33] = AUC (0 to infinity) in C57Bl6 mouse at 10 mg/kg, po administered as single dose; assay type: ADME, organism-based; design: dose 10 mg/kg, time infinity, route oral; settings: in vivo; procedure, shortened: as §3
[34] = AUC (0 to infinity) in C57Bl6 mouse at 100 mg/kg, po administered as single dose; assay type: ADME, organism-based; design: dose 100 mg/kg, time infinity, route oral; settings: in vivo; procedure, shortened: as §3
[35] = Half life in C57Bl6 mouse at 10 mg/kg, iv administered as single dose; assay type: ADME, organism-based; settings: in vivo; procedure, shortened: as §3
[36] = Half life in C57Bl6 mouse at 50 mg/kg, iv administered as single dose; assay type: ADME, organism-based; settings: in vivo; procedure, shortened: as §3

SMILES: O[C@H](C[C@H]1c2c(F)cccc2-c2cncn21)[C@H]1CC[C@H](O)CC1 [NAVOXIMOD]
- predicted hepatic clearance [1]: 8.52 mL/min/kg
- solubility [2]: > 200 µM
- solubility [3]: > 200 µM
- solubility [4]: > 200 µM
- remaining at […] [5]: > 85%
- remaining at […] [6]: > 85%
- Papp A→B [7]: 22.7 ×10⁻⁶ cm/s
- Papp B→A [8]: 35 ×10⁻⁶ cm/s
- clearance [9]: 44.6 mL/min/kg
- clearance [10]: 32 mL/min/kg
- clearance [11]: 23.2 mL/min/kg
- AUC(0-inf) [12]: 3930 ng·h/mL
- AUC(0-inf) [13]: 13400 ng·h/mL
- AUC(0-inf) [14]: 35000 ng·h/mL
- AUC(0-inf) [15]: 1630 ng·h/mL
- AUC(0-inf) [16]: 7980 ng·h/mL
- AUC(0-inf) [17]: 15400 ng·h/mL
- half-life [18]: 1.44 h
- half-life [19]: 1.25 h
- half-life [20]: 1 h
- half-life [21]: 1.05 h
- half-life [22]: 1.15 h
- half-life [23]: 1.06 h
- Cmax [24]: 1560 ng/mL
- Cmax [25]: 6420 ng/mL
- Cmax [26]: 10000 ng/mL
- bioavailability [27]: 60.4%
- bioavailability [28]: 44.1%
- clearance [29]: 27.5 mL/min/kg
- clearance [30]: 25 mL/min/kg
- AUC(0-inf) [31]: 6130 ng·h/mL
- AUC(0-inf) [32]: 34600 ng·h/mL
- AUC(0-inf) [33]: 3780 ng·h/mL
- AUC(0-inf) [34]: 60200 ng·h/mL
- half-life [35]: 3.9 h
- half-life [36]: 3 h
